Results from ChEMBL document CHEMBL1143869, “Amide bond direction modulates G-quadruplex recognition and telomerase inhibition by 2,6 and 2,7 bis-substituted anthracenedione derivatives” (Bioorg Med Chem, 2008).

Tests used:
[1] = Inhibition of human telomerase in JR8 cells by TRAP assay; assay type: cell-based
Summary of the method: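 Modified TRAP assay. Telomerase source was supernatant of JR8 cell lysate (13000 rpm, 30 min, 4 °C). The 50 µl reaction held 50 µM dNTPs, 0.2 µg labelled TS, 0.1 µg ACX return primer, 500 ng protein extract, 2 U Taq and a TSNT internal control with NT primer, with or without drug at increasing concentrations. Telomerase was inactivated at 85 °C for 5 min. PCR ran 25 cycles (94/65/72 °C, 30 s each). Products were resolved on a 2% agarose gel and stained with ethidium bromide.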

Homo sapiens [2] = species on record: Homo sapiens; assay: Binding affinity to human telomeric G-quadraflex assessed as thermal stability at 1 uM by FRET assay
Summary of the method: (§1)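 Human telomeric (GGGTTA)4 oligonucleotide labelled with fluorescein at the 5'-end and MethylRed quencher at the 3'-end, folded into an intramolecular G-quadruplex in 50 mM potassium phosphate buffer, pH 7.4. Fluorescence melting was run on a Roche Light Cycler (excitation 488 nm, emission 520 nm) without and with ligand. Stabilisation was taken as the increase in melting temperature.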

Homo sapiens [3] = species on record: Homo sapiens; assay: Binding affinity to human telomeric G-quadraflex assessed as thermal stability at 10 uM by FRET assay; summary of the method: as §1

SMILES: O=C(CCN1CCCC1)Nc1ccc2c(c1)C(=O)c1ccc(NC(=O)CCN3CCCC3)cc1C2=O
- EC50 [1]: 2.5 µM
- ΔTm (Homo sapiens [2]): 5.9 °C
- ΔTm (Homo sapiens [3]): 19.2 °C

SMILES: NCCC(=O)Nc1ccc2c(c1)C(=O)c1ccc(NC(=O)CCN)cc1C2=O
- EC50 [1]: 1.2 µM
- ΔTm (Homo sapiens [2]): 9.1 °C
- ΔTm (Homo sapiens [3]): 18.1 °C

SMILES: O=C(NCCN1CCCC1)c1ccc2c(c1)C(=O)c1ccc(C(=O)NCCN3CCCC3)cc1C2=O
- EC50 [1]: 10.4 µM
- ΔTm (Homo sapiens [2]): 1.8 °C
- ΔTm (Homo sapiens [3]): 10.8 °C

SMILES: NCCNC(=O)c1ccc2c(c1)C(=O)c1cc(C(=O)NCCN)ccc1C2=O
- EC50 [1]: 14.5 µM
- ΔTm (Homo sapiens [2]): 3.3 °C
- ΔTm (Homo sapiens [3]): 12.9 °C

SMILES: NCCNC(=O)c1ccc2c(c1)C(=O)c1ccc(C(=O)NCCN)cc1C2=O
- EC50 [1]: 5.2 µM
- ΔTm (Homo sapiens [2]): 2 °C
- ΔTm (Homo sapiens [3]): 10 °C

SMILES: NCCC(=O)Nc1ccc2c(c1)C(=O)c1cc(NC(=O)CCN)ccc1C2=O
- EC50 [1]: 1.2 µM
- ΔTm (Homo sapiens [2]): 11.3 °C
- ΔTm (Homo sapiens [3]): 27.3 °C
